# Compound activity deposited in PubChem by several laboratories.
# A selection: hits, their analogues and other compounds. The true share with any hit is near 6.6%.
# BAP1 block: blocks human BAP1 ubiquitin-AMC hydrolysis; Q92560; recombinant BAP1, Ub-AMC hydrolysis fluorescence kinetic; hits give low values; calls only at 20 µM; 72,000 tested, 0.48% active;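 active = activity remaining at or below 50% of control, provided the compound also passes the data quality filters; inactive = the rest, including low values that fail the filters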
# JNK3 blocker: JNK3 (human) kinase inhibition. P53779. purified JNK3 kinase activity, HTS. inhibition, % at 8 µM. 60,000 tested, 0.61% active. AID 746; in the data active = inhibition above about 17%
# M1 antagonist: M1 muscarinic receptor (rat) antagonism. AID 628. 64,000 tested, 3.4% active. P08482. CHO-M1 cells, Fluo-4 calcium, ACh EC80 antagonist mode; hits give low values. B-score at 10 µM;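 active = calcium fluorescence response, raw or row-and-column corrected B-score, differing from the plate sample mean either way at a set confidence level, mostly lower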
# Target sequence (P08482 whole entry, looked up): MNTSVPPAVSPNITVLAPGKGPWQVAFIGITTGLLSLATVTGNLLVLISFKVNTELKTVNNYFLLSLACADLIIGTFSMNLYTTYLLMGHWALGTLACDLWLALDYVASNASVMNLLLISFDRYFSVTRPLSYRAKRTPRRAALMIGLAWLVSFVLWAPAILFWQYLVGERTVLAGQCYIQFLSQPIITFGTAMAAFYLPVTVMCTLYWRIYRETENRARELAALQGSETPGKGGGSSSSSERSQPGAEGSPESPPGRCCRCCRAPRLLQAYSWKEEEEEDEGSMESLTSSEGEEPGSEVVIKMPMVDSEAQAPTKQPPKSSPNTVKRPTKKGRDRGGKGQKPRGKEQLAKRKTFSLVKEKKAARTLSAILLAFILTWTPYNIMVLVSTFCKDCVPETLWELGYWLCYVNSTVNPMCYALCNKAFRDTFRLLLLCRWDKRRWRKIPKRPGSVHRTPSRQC
# M1 agonist: agonists of M1 muscarinic receptor | CHO-M1 cells, Fluo-4 calcium fluorescence, agonist mode; hits give high values | B-score at 10 µM | 64,000 tested, 3% active | AID 626;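 active = fluorescence rise, raw or as B-score row- and column-corrected plate score, outside the 99.7% band of its plate's samples, either direction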
# HEK293 NFkB inh: lowers PMA/ionomycin-induced NF-kB signal in HEK293 cells. HEK-293 NF-kB luciferase reporter, luminescence. inhibition, % at 3 µM. 62,000 tested, 0.21% active;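 active = inhibition above the mean of all tested compounds plus 3 SD, cut at about 40% in these data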
#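 Signal: luciferase luminescence; Material: HEK-293 cells with stable firefly luciferase reporter driven by four HIV NF-kB elements; Probe or stimulus: PMA with ionomycin; Replication: tested once; Times: 1 h compound pretreatment, then 16 h stimulation at 37 °C, 5% CO2; Benchmarks: DMSO and 10 µM reference inhibitor; Evaluation: per-plate % inhibition versus controls.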
# Her2 expr inh: lowers expression of human Her2 kinase; P04626; 65,000 tested, 0.69% active; SKBR-3 HER2 protein level, AlphaScreen, 18-24 h; hits give low values; HER2 level % of control, % at 10 µM; AID 645;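 active = HER2 level under 5% of the carrier-only control; inconclusive = no clear call, values can overlap the other calls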;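 note: lower value means stronger loss of Her2 protein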
# M1 agonist conf: confirmation of rat M1 muscarinic receptor agonists; fluorescence change (max-min) at 10 µM; shares compounds with M1 agonist; AID 1488; CHO-M1 cells, Fluo-4 calcium fluorescence, agonist mode; actives lie on both sides; 1,700 tested, 19% active;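 active = fluorescence change differs from the solvent-only DMSO control mean at a set confidence level in both duplicate runs; inconclusive = differs from solvent-only control mean in just one of two runs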;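 note: an EC20 dose of acetylcholine follows compound addition during the same imaging run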
# M4 ag counter: counter-screen for M1 agonists: activity at rat M4 receptor; shares compounds with M1 agonist; CHO M4/Gqi5 cells, Fluo-4 calcium fluorescence, agonist mode; actives lie on both sides; fluorescence change (max-min) at 10 µM; 1,700 tested, 9% active;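 active = fluorescence change differing from the plate's solvent-only control wells at 99.7% confidence in both duplicates, whether higher or lower; inconclusive = differs from solvent controls in only one of two duplicates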
# A number is an active result; – = inactive; ? = inconclusive; · = not tested or not shown.
SMILES,BAP1 block,JNK3 blocker,M1 antagonist,M1 agonist,HEK293 NFkB inh,Her2 expr inh,M1 agonist conf,M4 ag counter
CC(C)OCCCn1c(=N)c(C(N)=S)cc2c(=O)n3ccccc3nc21,–,–,–,4,·,–,–,?
Cc1nc2ccccc2c2oc(C(=O)NCc3ccc4c(c3)OCO4)cc12,–,–,-2,2.6,–,–,–,–
COc1cc(C(=O)Nc2ccc3c(c2)OCCO3)ccc1-n1cnnn1,–,–,–,–,–,–,·,·
CCn1c(=O)cc(SCC(=O)NCCCN2CCN(c3ccc(F)cc3)CC2)c2ccccc21,–,·,–,–,–,–,·,·
O=C(CSc1n[nH]c(=O)n1C1CC1)Nc1cc(Cl)ccc1Oc1ccccc1,–,–,-2.7,6.9,–,–,–,–
CCN(CC)S(=O)(=O)N1CCC(C(=O)NCCN2CCOCC2)CC1,–,–,–,–,–,–,·,·
COCc1cc(C)nc2sc(C(=O)N3CCCC3)c(N)c12,–,–,–,–,–,–,·,·
Cn1c(C(=O)NCCCN2CCOCC2)cc2c(=O)n(C)c3ccccc3c21,–,–,–,–,–,–,·,·
Cc1ccc(-c2nnc3c4ccccc4c(C)nn23)cc1S(=O)(=O)N1CCN(CCO)CC1,–,–,–,4.2,–,–,–,–
CCOC(=O)COc1cc2occ(-c3cscn3)c(=O)c2cc1C,–,·,·,·,·,·,·,·
COc1cc(-c2nnc3n2N=C(c2ccccc2)CS3)cc(OC)c1OC,–,–,–,4.6,–,–,?,–
COc1cc(OC)c(C2CC(=O)Nc3c2ccc2ccccc32)cc1OC (configuration not stated),–,·,·,·,·,·,·,·
CCOC(=O)C1=C(C)N=c2s/c(=C\c3cccn3C)c(=O)n2C1c1cccc(OC)c1OC (configuration not stated),–,–,–,55,–,–,–,–
O=C1c2ccccc2N2C(=O)c3ccccc3C2N1O (configuration not stated),–,–,–,–,–,–,·,·
CC(C)c1nc(SCC(=O)N2CCN(c3ccccc3)CC2)c2c(=O)n(C)c(=O)n(C)c2n1,–,–,-3.6,5.7,–,–,?,–
COC(=O)c1cccc(Oc2nnc(-c3ccc(C)c(C)c3)c3ccccc23)c1,–,·,·,·,·,·,·,·
C=CCN(CC=C)S(=O)(=O)c1ccc(C(=O)N2CCc3ccccc3C2)cc1,–,·,·,·,·,·,·,·
O=C(c1cc(-c2ccncc2)nc2ccc(Cl)cc12)N1CCN(C(=O)C2CCCO2)CC1 (configuration not stated),–,–,–,2.9,–,–,–,–
CSc1nnc2c3ccccc3n(Cc3ccccc3)c2n1,·,–,–,–,–,–,·,·
Oc1ccc(N=Cc2ccc(Br)cc2)cc1,–,·,·,·,·,·,·,·
O=C(Nc1ccc(-c2nc3cccnc3s2)cc1)c1ccc(Br)o1,–,–,–,–,–,–,·,·
CN(CC1CCCO1)S(=O)(=O)c1ccc(C(=O)Nc2nc(-c3ccccn3)cs2)cc1 (configuration not stated),–,–,–,9.57,–,–,–,–
CC(C)N1CC=C2C(C#N)=C(N)C(C#N)(C#N)C(c3ccccc3)C2C1 (configuration not stated),–,–,–,225,·,–,427,400
Cc1ccc2[nH]c3c(c2c1)CN(C(=O)CN1CC(C)OC(C)C1)CC3 (configuration not stated),–,–,–,8.4,·,–,–,–
COc1cc(OC)cc(-c2nnc(SCc3c(F)cccc3Cl)o2)c1,–,–,–,-2.8,–,–,?,–
SMILES,BAP1 block,JNK3 blocker,M1 antagonist,M1 agonist,HEK293 NFkB inh,Her2 expr inh,M1 agonist conf,M4 ag counter
CC(=O)N(Cc1ccccc1)c1ncc2c(n1)c(=O)c(C#N)c1ccccn12,–,–,–,4,–,–,64,–
O=C(c1cc2ccccc2o1)N1CCN(c2ccccc2Cl)CC1,–,–,–,–,–,–,·,·
COc1cc(C2Nc3ccccc3NC3=C2C(=O)CC(c2ccccc2)C3)cc(OC)c1OC (configuration not stated),–,·,·,·,·,·,·,·
CC(C)c1nnc(NC(=O)c2ccc(S(=O)(=O)N3CCOCC3)cc2)s1,–,–,–,-3.1,–,–,?,?
N#CC(C(=O)NCCc1ccccc1)c1nc2ccccc2nc1N1CCCCC1 (configuration not stated),–,–,–,16.8,–,–,63.2,–
COc1ccc(CCNC2=NCC(C)S2)cc1 (configuration not stated),–,–,–,31,–,–,–,?
Cn1c(=O)[nH]c2cc(Cl)cnc21,–,–,–,9.1,·,–,–,–
Cc1ccc(-c2noc(COc3ccccc3C)n2)cc1,–,–,–,–,–,–,·,·
Cc1[nH]c2ccc(-c3nnc(SCC(=O)N4CCCc5ccccc54)o3)cc2c1C,–,–,–,45,–,–,?,–
COc1ccc(-n2nc(C(=O)N3CCCCC3)c3ccccc3c2=O)cc1,–,–,–,–,–,–,·,·
COc1ccc(OC)c(S(=O)(=O)Nc2ccc(C(N)=O)cc2)c1,–,–,–,–,–,–,·,·
O=C(Cc1ccccc1)Nc1cccc(-c2nnc(-c3ccco3)o2)c1,–,–,–,5.2,·,–,–,–
COC(=O)c1ccccc1COn1c(=O)c(C)[n+]([O-])c2ccccc21,–,–,–,–,–,–,·,·
CCSc1nnc2c(n1)OC(c1cccs1)Nc1ccccc1-2 (configuration not stated),–,·,·,·,·,·,·,·
COc1ccc(CNn2c(C)nc3ccccc3c2=O)cc1,–,–,–,5.6,–,–,–,–
CC1=C(C(=O)OCC(C)C)C(c2cccc(Oc3ccccc3)c2)NC(=O)N1 (configuration not stated),–,·,·,·,·,·,·,·
CCOC(=O)N1CCN(c2nc3ccccc3nc2C(C#N)C(=O)NCCc2ccccc2)CC1 (configuration not stated),–,–,–,21.6,–,–,?,–
COc1cccc(C(=O)Cn2c(N3CCCCC3)nc3c2c(=O)n(C)c(=O)n3C)c1,·,–,–,–,–,–,·,·
Clc1ccc(-n2ncc3c(NCC4CCCO4)ncnc32)cc1 (configuration not stated),–,–,–,3.4,–,–,?,–
Cc1nnc(NC(=O)CSc2cn(CCNC(=O)c3ccccc3)c3ccccc23)s1,–,–,–,–,–,–,·,·
COc1ccc(C2CC(c3ccc(OC)cc3)n3nc(N)nc3N2)cc1 (configuration not stated),–,–,–,–,–,–,·,·
O=C(O)c1ccccc1C1=Nc2ccc(O)cc2Oc2cc(O)ccc21,–,–,–,32,–,-53,418,403
CCOC(=O)c1ccc(-n2c(=O)[nH]c3ccccc3c2=O)cc1,–,–,–,-1.99,·,–,?,–
COc1c(Cl)cc(Cl)cc1C(=O)Nc1ccccc1N1CCN(C(C)=O)CC1,–,–,–,–,–,–,·,·
